ANO1 activ = activators or potentiators of mouse TMEM16A chloride channel | B-score at 10 µM | Q8BHY3 | AID 623877 | hit rate 0.3% among 340,000 | HEK293 TMEM16A/YFP-H148Q/I152L, iodide quench fluorescence; active compounds read low;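 active = fluorescence-ratio B-score plate-corrected deviation score at least 3 library SD below zero, with starting fluorescence score within 5 deviations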;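 note: channel opened by trigger with iodide after compound preincubation; score built on the fluorescence ratio of max minus min over baseline; more negative score means more quench and so TMEM16A activation or potentiation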
CSC inhib = cancer stem cell inhibition; inhibition, % at 7.5 µM; hit rate 1.1% among 300,000; cancer stem cell-like cells viability, luminescence; in the data active = inhibition above about 75%; inconclusive = no clear call, values can overlap the other calls; tested in HMLE shEcad cells
Beta cell apopt = beta cell apoptosis inhibition; INS-1E cytokine-induced death, ATP luminescence, 48 h; percent of positive-control rescue, neutral wells zero; protection from apoptosis, % (test concentration not listed); hit rate 0.8% among 300,000; AID 435005;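 active = Every replicate reaches about 75%, or at least half do and their mean reaches it too, limit read from the data; inconclusive = At least half of replicates reach the limit but their mean does not; inactive = Under half of replicates reach the limit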;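 note: 0% = cytokine-treated negative control wells and 100% = positive control rescue; higher means more ATP so stronger rescue from cytokine killing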
ANO1 block = blocks the mouse calcium-activated chloride channel TMEM16A | Q8BHY3 | HEK293 TMEM16A/YFP iodide influx fluorescence, ionomycin | normalized B-score (activity score, 25-100; higher = stronger inhibition) at 10 µM | hit rate 1.2% among 310,000 | AID 588511;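 active = ratio plate-corrected score three or more library SD toward inhibition, starting fluorescence score within five deviations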;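 note: score derived from kinetic fluorescence span divided by baseline fluorescence per well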
MC4R antagonist = antagonists of human melanocortin 4 receptor (MC4R); P32245; MC4R-expressing cells, MTII-stimulated cAMP, LANCE TR-FRET; inhibition, % at 6.5 µM; hit rate 0.48% among 360,000; AID 540295;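 active = inhibition above its plate's cutoff, the mean of tested wells on that plate plus 3 SD, cut at about 29% in these data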;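 note: 0% = Melanotan II alone and 100% = Melanotan II plus saturating MCL0020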
Target sequence (P32245 whole entry, looked up): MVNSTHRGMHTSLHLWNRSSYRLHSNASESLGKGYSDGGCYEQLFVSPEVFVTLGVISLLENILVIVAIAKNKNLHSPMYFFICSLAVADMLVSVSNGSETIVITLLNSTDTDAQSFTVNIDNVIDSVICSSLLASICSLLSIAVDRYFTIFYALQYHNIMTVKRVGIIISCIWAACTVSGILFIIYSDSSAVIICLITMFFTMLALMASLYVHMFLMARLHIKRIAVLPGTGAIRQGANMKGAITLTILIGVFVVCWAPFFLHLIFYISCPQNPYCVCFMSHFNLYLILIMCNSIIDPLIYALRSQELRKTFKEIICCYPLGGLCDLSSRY
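Assay system: U2OS-MC4R stable cell line; Also added: Melanotan II; Technique: Eu-cAMP/anti-cAMP TR-FRET, emission 671 nm; Times: 30-min compound, 1-h challenge, 1-h detection, room temperature.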
MC4R barr agon = human MC4R agonism via beta-arrestin; P32245; U2OS MC4R beta-arrestin complementation, luminescence; percent of melanotan II response, DMSO zero; activation, % at 8.9 µM; hit rate 0.98% among 360,000;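 active = activation above a per-plate cutoff, the mean activation of sample wells on that plate plus 3 SD, cut at about 8% in these data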
The depositor's hits bear a star; i = inactive; u = inconclusive; x = not tested or not shown. Rows were chosen to be rich in hits. Some 3.8% of all compounds tested hit in one or more screens of this group.

SMILES | ANO1 activ | CSC inhib | Beta cell apopt | ANO1 block | MC4R antagonist | MC4R barr agon
CC(C)(C)OC(=O)[C@H](Cc1ccccc1)NC(=O)c1nc[nH]c1C(=O)N[C@@H](Cc1ccccc1)C(=O)OC(C)(C)C | i | -3.8 | 30.6 | i | 4.7 | -0.8
C/C=C1\NC(=O)[C@H](C)NC(=O)[C@@H](NC(=O)[C@@H](Cc2ccc(O)cc2)NC(=O)[C@@H](NC(=O)/C(C)=C/C)C(C)C)[C@@H](C)OC(=O)[C@H](CCCCc2ccc(O)cc2)NC(=O)[C@@H](CCC(=O)O)NC1=O | x | x | x | x | 0.9 | -0.4
O=S1(=O)C=C(Sc2nc3ccccc3s2)c2ccccc21 | x | 141.2* | 121.8* | i | x | x
Cc1nc(NC(=O)C23CC4CC(CC(C4)C2)C3)sc1Cc1ccc2c(c1)OCO2 | i | 70.6 | 101.5* | i | 16.8 | -2.3
O=C(Nc1ccccc1C(=O)N1CCCCCC1)c1ccc(Cl)cc1 | i | x | -5.2 | i | 18.7 | -1.6
Cn1cnnc1SCc1ccc(C(=O)N/N=C(/CCC(=O)O)c2ccc(C(C)(C)C)cc2)cc1 | i | x | x | x | 9.4 | -0.8
O=C(NCCc1c[nH]c2ccccc12)C(=O)Nc1ccccc1 | i | 81.5* | -3.0 | i | 8.4 | -1.0
COc1ccc(C)cc1Nc1n[n+](-c2ccccc2)c(-c2ccc(OC)c(OC)c2OC)s1 | i | 6.0 | 95.7* | i | -4.4 | -1.3
COc1ccc2[nH]c(=O)c(CN(C(C)=O)c3cc(C)ccc3C)cc2c1 | x | x | x | x | 2.9 | 0.0
O=C(NCc1ccc(Cl)cc1)c1ccc(S(=O)(=O)N2CCCCC2)cc1 | i | -11.5 | -8.5 | x | -1.9 | 9.4*
Cc1ccc(S(=O)(=O)N2[C@@H](c3ccc(C(C)(C)C)cc3)C(C(=O)O)=CC[C@H]2c2cccc(Cl)c2)cc1 | x | 138.2* | -2.5 | x | -0.7 | 2.4
CCOC(=S)SCC(=O)Nc1nc(-c2ccc(Br)cc2)cs1 | i | 85.2* | 28.4 | i | 2.2 | -1.3
O=C1C(N2CCOCC2)=C(n2nnc3ccccc32)C(=O)c2ccccc21 | i | 109.8* | 120.2* | i | -12.8 | -2.1
CCOc1ccc(-c2c[n+]3c(n2-c2ccccc2)CCCCC3)cc1 | i | 40.4 | 97.8* | i | 10.7 | -2.0
COc1ccc(-c2csc(NC(C)c3nc4cc(C(F)(F)F)ccc4n3CCOCCO)n2)cc1 (stereo unspecified) | i | 2.6 | 7.0 | 25* | 12.6 | -1.2
COCCCNC(=S)N(Cc1ccccc1)Cc1nc2ccccc2c(=O)[nH]1 | i | -11.4 | -4.7 | 25* | -4.0 | -0.7
CCOc1cc(C)nc(N2CCC(C(=O)NCC3CCCO3)CC2)n1 (stereo unspecified) | i | x | x | x | 2.0 | -0.2
CCC(C)c1ccc(NC(=S)N2CCN(C(=O)C3CCCO3)CC2)cc1 (stereo unspecified) | i | -21.7 | -9.2 | i | 4.1 | -2.3
CN(C)S(=O)(=O)Oc1ccsc1C(=O)Nc1ccc(Cl)cc1 | i | -7.8 | -1.0 | i | 4.8 | -0.7
Cc1nc2ccc(NC(=O)c3ccc(Cl)c(S(=O)(=O)N(C)c4ccccc4)c3)cc2s1 | i | 28.3 | -4.5 | i | 17.5 | -1.6
CC(C)C1C(=O)N(Cc2cn(CCC3OCCCO3)nn2)CCS(=O)(=O)N1Cc1ccc(-c2ccc(Cl)nc2)cc1 (stereo unspecified) | x | x | x | x | 0.8 | 0.4
O=C(OCC(O)C(O)C(O)COC(=O)c1ccccc1)c1ccccc1 (stereo unspecified) | i | x | x | x | 26.3 | -2.6
O=[N+]([O-])c1ccc(N2CCN(CCOc3nonc3-c3ccccc3)CC2)c(Cl)c1 | i | 7.8 | 119.4* | i | 2.2 | -1.6
O=C1NC(=S)/C(=C\c2ccc(-c3ccccc3Cl)o2)S1 | -5.8* | 118.1* | -1.1 | i | 7.8 | -0.4
CSc1nc(NCc2ccco2)c2ccccc2n1 | i | 11.7 | x | i | -12.6 | -0.3
SMILES | ANO1 activ | CSC inhib | Beta cell apopt | ANO1 block | MC4R antagonist | MC4R barr agon
CC1CN(S(=O)(=O)c2cccc(C(=O)NCC(c3cccs3)N3CCOCC3)c2)CC(C)O1 (stereo unspecified) | x | x | x | x | -2.3 | -0.6
COc1ccccc1NC(=O)COc1ccc(C(=O)NC2CCCc3ccccc32)cc1OC (stereo unspecified) | i | 2.1 | -1.8 | i | -6.8 | 8.5*
CCOc1ccc(CN2CCN(CC(O)Cn3c4ccccc4c4ccccc43)CC2)cc1 (stereo unspecified) | i | 9.2 | 7.6 | i | 4.7 | -0.8
CCCCCc1ccc(-c2cn(CN3C(=O)c4ccccc4C3=O)nn2)cc1 | i | 5.4 | 96.4* | i | -4.9 | 0.7
Cc1ccnc2nc(C(=O)Nc3ccc(N4CCOCC4)cc3)nn12 | -11.4* | -12.6 | 4.8 | i | 0.0 | 0.0
Cc1ccc(OCC(=O)N/N=C\c2c(C)[nH]n(-c3ccccc3)c2=O)c([N+](=O)[O-])c1 | i | 16.2 | 86.6* | i | 4.2 | -4.3
O=C(CCl)N(c1ccccc1)c1c[nH]c2ccccc12 | i | 58.7 | -31.9 | i | 5.9 | 18.7*
CS(=O)(=O)c1ccc(Sc2nc3ccccc3s2)c([N+](=O)[O-])c1 | i | x | -23.8 | i | 15.9 | -3.4
CC(C)(C)OC(=O)[C@H](Cc1ccccc1)NC(=O)c1[nH]cnc1C(=O)Nc1ccc(Cl)cc1 | i | 119.6* | 10.1 | i | 13.3 | -4.4
Cc1c(-c2cccc(Cl)c2)nc2ccccc2c1C(=O)OCC(=O)Nc1ccc2c(c1)OCO2 | i | 154.9* | 13.2 | i | 3.7 | -2.9
COc1ccc(CCNC(=O)Cn2nc(C)c3c(C)n(-c4ccccc4)nc3c2=O)c(OC)c1 | -7.87* | 0.0 | -3.7 | i | 15.3 | -1.2
CN(Cc1c(C(=O)N/N=C/c2ccc(O)cc2)nnn1-c1nonc1N)c1ccccc1 | i | 5.0 | 4.0 | i | -1.4 | -0.8
COc1ccc(C2=CC(c3ccc(F)cc3)n3nnnc3N2)cc1 (stereo unspecified) | i | -5.4 | -1.6 | i | 1.3 | -1.3
N#Cc1c(Nc2ccccc2)[n+]([O-])c2ccc(Cl)cc2[n+]1[O-] | i | x | x | x | -9.2 | -0.8
c1ccc(N2CCN(Cc3nc4ccccc4[nH]3)CC2)nc1 | i | -2.2 | -3.8 | i | 1.9 | -0.3
CN1CCN(c2nc(-c3ccco3)cc(C(F)(F)F)n2)CC1 | i | -7.9 | 2.6 | i | 8.7 | -0.1
O=C(CCl)N(CCCNC(=O)C(F)(F)F)c1ccc([N+](=O)[O-])cc1 | i | 17.4 | -3.1 | i | 7.7 | 12.9*
CN(C)N1C(N)=C(C#N)C(c2cccc3ccccc23)C2=C1CC(c1ccccc1)CC2=O (stereo unspecified) | i | 80.1* | -0.7 | i | 4.8 | -1.8
CCC1S/C(=N/N=C/c2cccs2)NC1=O (stereo unspecified) | i | -10.9 | -5.0 | i | -1.1 | -1.0

Assay outcomes deposited in PubChem by several laboratories.
